PubChem BioAssay
Records with an inconclusive call do not appear. Activity calls are given as the source filed them.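 The calls were made as follows, unless noted: active = cell viability at or below a set limit in both duplicate runs, the limit being the all-compound median minus 4 SD (cut at about 23% in these data, passing the limit was not always enough); inconclusive = no clear call, values can overlap the other calls; inactive = the rest.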

How the values were obtained:
[1] = S. cerevisiae growth inhibition in permissive medium (OD615), pilot counter-assay for S. cerevisiae lifespan shortening project, permissive growth control (AID 705;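 active = growth inhibition above 25% in both replicates, a cutoff set 3 SD above the mean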); conditions: OD615, 24 h, at 10 µM, stronger effect = higher value
Method in brief: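 Material: engineered DeaD yeast; Compound: one dose 10 µM, DMSO 0.25% final; Detection: absorbance (optical density) at 615 nm; Buffer or medium: permissive raffinose/galactose medium; Timing: 24 h exposure, 30 °C.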

[2] = S. cerevisiae growth inhibition in restrictive medium, OD615, pilot screen, restrictive growth control, yeast lifespan reduction project (AID 706;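 active = growth inhibition above a set limit, 3 SD over mean compound inhibition, in both replicates, cut at about 43% in these data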;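 also: modified DeaD lifespan yeast strain shifted to restrictive glucose medium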); conditions: OD615, 48 h, at 10 µM, stronger effect = higher value
Method in brief: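 Buffer or medium: restrictive glucose medium (CSMM-D); test system: modified S. cerevisiae; doses: single dose of 10 µM compound final, 0.25% DMSO; schedule: 48 h compound exposure at 30 °C; detection: absorbance (optical density) measured at 615 nm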

[3] = doxorubicin toxicity protection in MRP-1 cells – H69AR cells, CellTiter-Glo, duplicate, MRP-1 activator project, pilot screen (AID 807;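 active = viability increase at or above a cutoff of the median across tested compounds plus 3 SD, cut at about 8.5% in these data, passing the limit was not always enough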;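 also: compound pretreatment 18-22 h then 72 h combined with doxorubicin; 0% = doxorubicin alone and 100% = vehicle without doxorubicin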); conditions: H69AR viability with doxorubicin, CellTiter-Glo luminescence; at 10 µM; stronger effect = higher value
[4] = viability of HCT116 without oncogenic beta-catenin – human colon tumor cells, pilot screen (AID 823); conditions: HCT116 beta-catenin knockout viability, CellTiter-Glo, 60 h; at 10 µM; stronger effect = lower value;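 also: 0% = wells killed by 20 µM Hyamine and 100% = untreated DMSO cell wells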
[5] = viability of PTEN-null HCT116 cells – cell-based, HCT116 clonal line, CellTiter-Glo, pilot screen (AID 824;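 active = viability at or below 27.92% in each of two runs, the all-compound median minus 4 SD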;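 also: 0% = 20 µM Hyamine control and 100% = vehicle cell control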); conditions: HCT116 PTEN-deleted viability, 60 h, at 10 µM, stronger effect = lower value
[6] = RAM pathway blockade in budding yeast – dse1pr::URA3 reporter, 5-FOA selection, pilot screen (AID 869;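 active = inhibition over a set limit, the all-compound mean plus 3 SD, in both replicate runs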;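 also: 0% = DMSO wells with no growth and 100% = 10 µM 1-NA-PP1 with full growth; RAM network block rescues cells from 5-FOA so hits raise OD615 growth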); conditions: S. cerevisiae dse1pr::URA3 5-FOA growth, OD615, 2 d; at 10 µM; stronger effect = higher value; strain carries analog-sensitive mutant Cbk1 kinase
[7] = RAM signaling pathway blockade in yeast – S. cerevisiae, Pdr1DBD-CYC8 efflux-inhibited sensitized strain, primary screen (AID 1298;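 active = RAM network inhibition above 8.4% in each of two replicates, 3 SD over the compound average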;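 also: 0% = DMSO untreated cells without growth and 100% = 10 µM 1-NA-PP1 full growth; higher means more yeast growth rescued from 5-FOA killing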); conditions: S. cerevisiae cbk1-as DSE1-URA3 strain, 5-FOA growth OD615, 2 d; at 50 µM; stronger effect = higher value

CCOC(=O)Cc1csc(NC(=O)Nc2ccccc2)n1
inactive: growth inhibition [1] -11.8% | growth inhibition [2] -12.1% | viability increase [3] -0.81% | viability [4] 53.2% | viability [5] 53.2% | inhibition [6] 0.665% | RAM network inhibition [7] 4.19%

COc1ccccc1C1C=C(c2ccccc2)Nc2nnnn21 (stereo not drawn)
inactive: growth inhibition [1] -4.73% | growth inhibition [2] 4.88% | viability increase [3] -0.25% | viability [4] 72.2% | viability [5] 83.7% | inhibition [6] 0.05% | RAM network inhibition [7] 5.5%

Cc1cc2cc(CNC(=O)c3ccc(Br)o3)ccc2n1C
inactive: growth inhibition [1] -9.25% | growth inhibition [2] -10.3% | viability increase [3] -2.79% | viability [4] 94.2% | viability [5] 92.1% | inhibition [6] 1.93% | RAM network inhibition [7] 9.25%

CCOC(=O)C(CCC#N)(CCC#N)C(=O)OCC
inactive: growth inhibition [1] -11.9% | growth inhibition [2] -5.42% | viability increase [3] -0.16% | viability [4] 95.9% | viability [5] 102% | inhibition [6] 0.445% | RAM network inhibition [7] 5.31%

COc1ccccc1OCCC(=O)OCC(=O)NC(=O)NC(C)(C)C
inactive: growth inhibition [1] -2.01% | growth inhibition [2] -17.1% | viability increase [3] -1.52% | viability [4] 85.7% | viability [5] 84.3% | inhibition [6] 2.56% | RAM network inhibition [7] 0.79%

Cc1ccccc1-c1ccc(Nc2ccc(C(=O)N3CCOCC3)cc2)nn1
inactive: growth inhibition [1] 1.06% | growth inhibition [2] -5.71% | viability increase [3] -2.49% | viability [4] 98.4% | viability [5] 97.2% | inhibition [6] 1.39% | RAM network inhibition [7] -0.83%

Clc1ccc(-n2ncc3c(NCC4CCCO4)ncnc32)cc1 (stereo not drawn)
inactive: growth inhibition [1] -7.04% | growth inhibition [2] -19.4% | viability increase [3] -5.71% | viability [4] 37.6% | viability [5] 37.2% | inhibition [6] 0.57% | RAM network inhibition [7] 8.53%

COc1ccc(C2OC(=O)CC2C(=O)N2CCN(c3cc(Cl)ccc3C)CC2)cc1OC (stereo not drawn)
inactive: growth inhibition [1] -0.42% | growth inhibition [2] 4.67% | viability increase [3] -2.26% | viability [4] 96.8% | viability [5] 95.5% | inhibition [6] 0.44% | RAM network inhibition [7] 2.7%

Cc1nn(-c2cccc(C(F)(F)F)c2)c(Cl)c1/C=N/n1cnnc1
inactive: growth inhibition [1] -2.49% | growth inhibition [2] 17% | viability increase [3] -6.44% | viability [4] 87.7% | viability [5] 85.7% | inhibition [6] -0.18% | RAM network inhibition [7] 1.77%

CC(CCCC(C)(C)O)NCCO (stereo not drawn)
inactive: growth inhibition [1] -9.36% | growth inhibition [2] -4.3% | viability increase [3] 1.25% | viability [4] 102% | viability [5] 106% | inhibition [6] 2.67% | RAM network inhibition [7] -0.17%

O=C(Nc1ccccc1C(=O)N1CCOCC1)c1ccco1
inactive: growth inhibition [1] -6.66% | growth inhibition [2] -11.1% | viability increase [3] -0.74% | viability [4] 101% | viability [5] 105% | inhibition [6] 0.27% | RAM network inhibition [7] 2.67%

CCOC(=O)COC(=O)c1ccc(O)cc1
inactive: growth inhibition [1] -4.13% | growth inhibition [2] -13.5% | viability increase [3] -0.28% | viability [4] 93% | viability [5] 97.8% | inhibition [6] 1.47% | RAM network inhibition [7] 0.37%

CCCC(=O)NCCCc1nc2ccccc2n1CCC
inactive: growth inhibition [1] -2.54% | growth inhibition [2] -20.1% | viability increase [3] -1.65% | viability [4] 102% | viability [5] 95.1% | inhibition [6] 1.56% | RAM network inhibition [7] 3.21%

NC(=O)CSc1nnc(Cn2c(=O)sc3ccccc32)n1-c1ccccc1
inactive: growth inhibition [1] -6.81% | growth inhibition [2] -0.84% | viability increase [3] -0.83% | viability [4] 98.5% | viability [5] 96.8% | inhibition [6] 2.02% | RAM network inhibition [7] 2.47%

Cc1csc(NC(=O)CNS(=O)(=O)c2cccs2)n1
inactive: growth inhibition [1] -4.12% | growth inhibition [2] -18.9% | viability increase [3] -2.55% | viability [4] 93.4% | viability [5] 86.8% | inhibition [6] 0.795% | RAM network inhibition [7] 2.18%

CN1CCN(Cc2ccc(OCc3ccccc3)cc2)CC1
inactive: growth inhibition [1] -3.27% | growth inhibition [2] -1.79% | viability increase [3] -2.45% | viability [4] 88.1% | viability [5] 91.4% | inhibition [6] -0.965% | RAM network inhibition [7] -0.47%

Cc1cccn2c(=O)c3cc(C(=O)NCCCN4CCOCC4)n(C)c3nc12
inactive: growth inhibition [1] -4.96% | growth inhibition [2] -3.14% | viability increase [3] 0.44% | viability [4] 93.1% | viability [5] 93.1% | inhibition [6] 1.06% | RAM network inhibition [7] 0.37%

CN(C)C(=O)c1nnc(Cc2ccc(Cl)cc2)o1
inactive: growth inhibition [1] -8.24% | growth inhibition [2] 7.88% | viability increase [3] 2.17% | viability [4] 98.5% | viability [5] 108% | inhibition [6] 0.31% | RAM network inhibition [7] 7.05%

COc1ccc2occ(C(=O)c3ccc(N=C(C)N(C)C)cc3)c2c1
inactive: growth inhibition [1] -7.86% | growth inhibition [2] -16.5% | viability increase [3] -1.53% | viability [4] 58.4% | viability [5] 70.1% | inhibition [6] 1.21% | RAM network inhibition [7] 0.89%

CCn1c(=O)c2cc(C(=O)N3CCCC3)sc2c2ccccc21
inactive: growth inhibition [1] -4.95% | growth inhibition [2] 13% | viability increase [3] -1.55% | viability [4] 111% | viability [5] 96.8% | inhibition [6] 1.59% | RAM network inhibition [7] 2.1%

O=C(Nc1ccc(F)cc1F)N1CCN(c2ncccn2)CC1
inactive: growth inhibition [1] -14.8% | growth inhibition [2] -26.3% | viability increase [3] -0.19% | viability [4] 106% | viability [5] 100% | inhibition [6] 1.76% | RAM network inhibition [7] 3.24%

COc1ccc2c(c1)[nH]c1c(N3CCN(Cc4ccc5c(c4)OCO5)CC3)ncnc12
active: viability [4] 11.9% | viability [5] 23.1%
inactive: growth inhibition [1] -15.7% | growth inhibition [2] -18.4% | viability increase [3] -5.9% | inhibition [6] 2.08% | RAM network inhibition [7] 5.66%

CCC(C(=O)OC)n1cnc2c(nnn2-c2cccc(Cl)c2)c1=O (stereo not drawn)
inactive: growth inhibition [1] -3.35% | growth inhibition [2] -0.405% | viability increase [3] 1.21% | viability [4] 100% | viability [5] 92.1% | inhibition [6] 0.145% | RAM network inhibition [7] 4.91%

O=C(NC1CCCCCC1)C1CCN(S(=O)(=O)c2cccc3cccnc23)CC1
inactive: growth inhibition [1] 8.96% | growth inhibition [2] 6.42% | viability increase [3] 2.08% | viability [4] 99.5% | viability [5] 105% | inhibition [6] -0.605% | RAM network inhibition [7] 1.35%
